Experimental data reported in ChEMBL document CHEMBL4715912, “Discovery of a novel series of indolinylpyrimidine-based GPR119 agonists: Elimination of ether-a-go-go-related gene liability using a hydrogen bond acceptor-focused approach” (Bioorg Med Chem, 2021).

What was measured:
[1] = Partition coefficient, logD between 1-octanol and pH 7.4 aqueous buffer by chromatographic analysis; format: physicochemical; details: 1-octanol/pH 7.4 aqueous buffer
How it was run: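 LogD at pH 7.4, octanol/aqueous buffer partition, estimated by a chromatographic method adapted from a published procedure.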

[2] = molecular target: T1, hERG (KCNH2) (Homo sapiens, UniProt Q12809); experiment: (§1) Inhibition of human ERG expressed in CHO cells at 10 uM incubated for 5 mins by patch-clamp assay relative to control; format: cell-based; details: CHO cells expressing human ERG
How it was run: (§2)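 hERG-expressing CHO cells grown at 32 °C, recorded by population patch clamp after amphotericin B perforation; PBS with Ca/Mg outside, KCl/EGTA/HEPES pH 7.3 inside. Holding −80 mV, step to 40 mV 2 s, then −50 mV 2 s; peak tail current before and after 5 min compound exposure. Percent inhibition = 100 − post/pre × 100; mean ± SD, n = 4.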

[3] = Intrinsic clearance in rat liver microsomes at 1 uM measured after 15 to 30 mins in presence of NADPH generating system by LC/MS/MS analysis; format: ADME, Microsome; details: time 15-30 min, read-out: CLH
How it was run: (§3)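 Human or rat liver microsomes at 0.2 mg/mL protein in 50 mM potassium phosphate pH 7.4 with 1 µM compound; reaction started with NADPH-generating system (5 mM MgCl2, 5 mM glucose-6-phosphate, 0.5 mM β-NADP+, 1.5 units/mL G6PDH). Stopped with acetonitrile at 15 and 30 min, parent by LC/MS/MS; rate from concentration–time slope, expressed as µL/min/mg.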

[4] = molecular target: T2, Glucose-dependent insulinotropic receptor (Homo sapiens, UniProt Q8TDV5); experiment: Agonist activity at human GPR119 expressed in CHO cells co-expressing cyclic AMP response element incubated for 2 hrs by steady-glo luciferase assay; format: cell-based
T2 sequence (Q8TDV5 whole entry): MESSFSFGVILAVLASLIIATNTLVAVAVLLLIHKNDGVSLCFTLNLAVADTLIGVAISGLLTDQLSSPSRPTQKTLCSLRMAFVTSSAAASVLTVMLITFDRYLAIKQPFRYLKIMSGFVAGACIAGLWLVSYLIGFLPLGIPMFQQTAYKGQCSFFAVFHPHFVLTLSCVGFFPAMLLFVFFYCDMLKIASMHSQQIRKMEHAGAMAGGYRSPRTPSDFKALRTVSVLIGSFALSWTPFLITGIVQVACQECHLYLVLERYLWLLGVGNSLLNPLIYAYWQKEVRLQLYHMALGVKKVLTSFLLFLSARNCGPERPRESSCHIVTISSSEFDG
How it was run: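 CHO cells stably expressing human GPR119, seeded at 10,000 cells/well in MEM α with 500 µg/mL Geneticin overnight, then exposed to graded compound concentrations in MEM α/20 mmol/L HEPES/0.1% BSA for 2 h. cAMP-driven luciferase read with Steady-Glo. Response normalized between vehicle and a 10 µM reference agonist; EC50 as mean of n = 2.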

[5] = molecular target: Voltage-gated inwardly rectifying potassium channel KCNH2 (Homo sapiens, UniProt Q12809); experiment: as §1; format: cell-based; details: cho, 5 min, 10 µM; how it was run: as §2
[6] = Intrinsic clearance in human liver microsomes at 1 uM measured after 15 to 30 mins in presence of NADPH generating system by LC/MS/MS analysis; format: ADME, Microsome; details: time 15-30 min, read-out: CLH; how it was run: as §3
[7] = Total clearance in rat at 0.1 mg/kg, iv by LC/MS/MS analysis; format: ADME, organism-based; details: in vivo
How it was run: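 Cassette intravenous dosing at 0.1 mg/kg to non-fasted animals. Plasma taken from blood samples, deproteinized and centrifuged, and compound levels in supernatant quantified by LC/MS/MS.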

[8] = molecular target: T1, hERG (KCNH2); experiment: Inhibition of human ERG expressed in CHO cells at 30 uM incubated for 5 mins by patch-clamp assay relative to control; format: cell-based; details: CHO cells expressing human ERG; how it was run: as §2

Sequence of Voltage-gated inwardly rectifying potassium channel KCNH2 (Q12809 whole entry): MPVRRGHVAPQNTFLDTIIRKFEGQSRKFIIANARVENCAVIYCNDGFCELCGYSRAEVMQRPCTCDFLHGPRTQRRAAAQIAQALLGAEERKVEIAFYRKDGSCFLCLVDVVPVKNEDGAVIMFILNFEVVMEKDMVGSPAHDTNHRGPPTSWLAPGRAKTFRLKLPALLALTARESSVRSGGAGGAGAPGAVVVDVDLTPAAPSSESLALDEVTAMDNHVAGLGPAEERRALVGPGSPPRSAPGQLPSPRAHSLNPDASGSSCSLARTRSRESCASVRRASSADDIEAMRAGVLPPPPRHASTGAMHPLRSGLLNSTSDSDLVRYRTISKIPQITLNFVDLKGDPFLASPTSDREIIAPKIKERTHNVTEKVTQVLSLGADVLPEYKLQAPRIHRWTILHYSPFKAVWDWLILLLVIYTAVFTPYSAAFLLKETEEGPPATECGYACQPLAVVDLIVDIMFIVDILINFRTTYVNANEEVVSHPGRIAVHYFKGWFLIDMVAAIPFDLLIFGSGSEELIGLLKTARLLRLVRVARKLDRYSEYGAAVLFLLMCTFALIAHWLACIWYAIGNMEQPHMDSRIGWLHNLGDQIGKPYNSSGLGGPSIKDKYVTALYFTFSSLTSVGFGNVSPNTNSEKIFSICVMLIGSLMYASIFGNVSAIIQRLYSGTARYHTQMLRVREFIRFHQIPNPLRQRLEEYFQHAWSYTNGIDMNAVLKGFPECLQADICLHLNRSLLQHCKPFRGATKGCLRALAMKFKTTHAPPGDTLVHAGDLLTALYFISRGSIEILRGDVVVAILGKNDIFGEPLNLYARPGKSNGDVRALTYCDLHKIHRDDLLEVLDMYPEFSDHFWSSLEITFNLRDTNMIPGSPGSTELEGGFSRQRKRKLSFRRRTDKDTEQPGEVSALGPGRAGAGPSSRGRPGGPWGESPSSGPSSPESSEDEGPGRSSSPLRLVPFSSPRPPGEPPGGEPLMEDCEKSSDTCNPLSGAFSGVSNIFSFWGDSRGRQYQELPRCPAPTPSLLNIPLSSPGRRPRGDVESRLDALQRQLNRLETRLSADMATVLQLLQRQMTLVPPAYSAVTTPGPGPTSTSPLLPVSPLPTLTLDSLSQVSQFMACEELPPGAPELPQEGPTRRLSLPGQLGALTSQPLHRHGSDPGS
T1 sequence (Q12809 whole entry): as above

Compound | logD [1] | inhibition at 5 min, 10 µM [2] | microsomal CLint at 1 µM [3] | EC50 [4] | inhibition (INH) [5] | microsomal CLint at 1 µM [6] | clearance [7] | inhibition at 5 min, 30 µM [8]
CC(C)c1noc(N2CCC(Oc3cc(N4CCc5cc(N6CCCC6=O)ccc54)ncn3)CC2)n1 | 3.7 | 20% | 138 µL/min/mg | 33 nM |  |  |  | 
CC(C)SC(=O)N1CCC(Oc2cc(N3CCc4cc([S+]([O-])CCO)ccc43)ncn2)CC1 (stereo in doubt; form 2) | 3.3 |  |  | 9.7 nM | 101% |  |  | 
CC(C)c1noc(N2CCC(Oc3cc(N4CCc5cc(N6CCCC(O)C6=O)ccc54)ncn3)CC2)n1 (racemic) | 3.3 | 20% | 4 µL/min/mg | 17 nM |  |  |  | 
CC(C)c1noc(N2CCC(Oc3cc(N4CCc5cc(N6CCC(O)CC6=O)ccc54)ncn3)CC2)n1 (racemic) | 2.8 | 18% | 13 µL/min/mg | 89 nM |  | 4 µL/min/mg |  | 
CC(C)c1noc(N2CCC(Oc3cc(N4CCc5cc(S(=O)(=O)CCO)ccc54)ncn3)CC2)n1 | 2.7 | 102% |  | 41 nM |  |  |  | 
CC(C)OC(=O)N1CCC(Oc2cc(N3CCc4cc(S(C)(=O)=O)ccc43)ncn2)CC1 |  | 84% |  |  |  |  |  | 
CC(C)SC(=O)N1CCC(Oc2cc(N3CCc4cc([S+]([O-])CCO)ccc43)ncn2)CC1 (stereo in doubt; form 1) |  |  |  | 57 nM | 44% |  |  | 
CCc1cnc(N2CCC(C(C)COC(=O)N3CCc4cc(S(C)(=O)=O)cc(F)c43)CC2)nc1 (centres undefined) |  | 75% | 365 µL/min/mg |  |  | 329 µL/min/mg | 47.7 mL/min/kg | 
CC(C)c1noc(N2CCC(Oc3cc(N4CCc5cc(N6CCCCC6=O)ccc54)ncn3)CC2)n1 | 3.8 | 31% | 13 µL/min/mg | 17 nM |  |  |  | 
CC(C)c1noc(N2CCC(Oc3cc(N4CCc5cc(N6CCNCC6=O)ccc54)ncn3)CC2)n1 | 2.7 | 15% | 98 µL/min/mg | 36 nM |  |  |  | 
CC(C)c1noc(N2CCC(Oc3cc(N4CCc5cc(N6CCCNS6(=O)=O)ccc54)ncn3)CC2)n1 | 3.2 | 20% | 21 µL/min/mg | 24 nM |  | 79 µL/min/mg |  | 
CC(C)SC(=O)N1CCC(Oc2cc(N3CCc4cc([S+]([O-])CCO)ccc43)ncn2)CC1 (racemic) |  |  |  | 14 nM | 95% |  |  | 
CC(C)SC(=O)N1CCC(Oc2cc(N3CCc4ccccc43)ncn2)CC1 | 5.3 | 14% |  | > 10000 nM |  |  |  | 16%
CC(C)c1noc(N2CCC(Oc3cc(N4CCc5cc([S+]([O-])CCO)ccc54)ncn3)CC2)n1 (racemic) | 2.7 | 107% |  | 48 nM |  |  |  | 
CC(C)c1noc(N2CCC(Oc3cc(N4CCc5cc(N6CCC[C@@H](O)C6=O)ccc54)ncn3)CC2)n1 | 3.3 | 23% |  | 25 nM |  |  | 6.25 mL/min/kg | 
CC(=O)N(C)c1ccc2c(c1)CCN2c1cc(OC2CCN(c3nc(C(C)C)no3)CC2)ncn1 | 3.7 | 66% | 17 µL/min/mg | 75 nM |  | 173 µL/min/mg |  | 108%
CC(C)c1noc(N2CCC(Oc3cc(N4CCc5cc(N6CCCS6(=O)=O)ccc54)ncn3)CC2)n1 | 3.2 | 19% | 1 µL/min/mg | 9.7 nM |  | 18 µL/min/mg |  | 
CC(C)c1noc(N2CCC(Oc3cc(N4CCc5cc(C6CCCCC6=O)ccc54)ncn3)CC2)n1 (racemic) | 4.7 | 13% | 141 µL/min/mg | 48 nM |  | 78 µL/min/mg |  | 
CC(C)c1noc(N2CCC(Oc3cc(N4CCc5cc(N6CC(O)CCC6=O)ccc54)ncn3)CC2)n1 (racemic) | 2.6 | 18% | 7 µL/min/mg | 90 nM |  | 1 µL/min/mg |  | 
CC(C)c1noc(N2CCC(Oc3cc(N4CCc5cc(S(C)(=O)=O)ccc54)ncn3)CC2)n1 |  | 106% |  |  |  | 69 µL/min/mg | 3.83 mL/min/kg | 
CC(C)SC(=O)N1CCC(Oc2cc(N3CCc4cc(S(C)(=O)=O)ccc43)ncn2)CC1 | 3.6 | 89% |  | 3.2 nM |  |  |  | 
CC(C)c1noc(N2CCC(Oc3cc(N4CCc5cc(N6CCOCC6=O)ccc54)ncn3)CC2)n1 | 3.1 | 54% | 46 µL/min/mg | 15 nM |  | 27 µL/min/mg |  | 
